Common to all, as to assay type: cell-based
For one experiment, the target named is T1, Adenosine receptor A2b (Homo sapiens, UniProt P29275).
T1 sequence (P29275 whole entry): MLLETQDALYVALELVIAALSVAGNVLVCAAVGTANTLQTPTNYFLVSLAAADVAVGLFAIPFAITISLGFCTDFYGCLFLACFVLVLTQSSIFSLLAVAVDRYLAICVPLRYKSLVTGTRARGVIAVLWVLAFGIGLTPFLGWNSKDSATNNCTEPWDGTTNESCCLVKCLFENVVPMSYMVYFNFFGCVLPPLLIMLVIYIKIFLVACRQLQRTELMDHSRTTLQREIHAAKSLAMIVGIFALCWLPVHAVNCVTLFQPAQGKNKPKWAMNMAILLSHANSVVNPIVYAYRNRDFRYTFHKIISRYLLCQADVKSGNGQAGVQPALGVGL
In words: Displacement of [3]DPCPX from human adenosine A2B receptor expressed in HEK293 cells. In a few lines:
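Membranes (18 µg) incubated 30 min at 25 °C with 35 nM [3H]DPCPX in 50 mM Tris-HCl, 1 mM EDTA, 10 mM MgCl2, 0.1 mM benzamidine, 2 U/mL adenosine deaminase, pH 6.5, plus six concentrations (0.1 nM–1 µM). Nonspecific binding defined with 400 µM NECA. GF/B filtration, six washes with Tris pH 6.5. Ki via Cheng–Prusoff.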

A further experiment deals with T2, Adenosine receptor A3 (Homo sapiens, UniProt P0DMS8).
T2 sequence (P0DMS8 whole entry): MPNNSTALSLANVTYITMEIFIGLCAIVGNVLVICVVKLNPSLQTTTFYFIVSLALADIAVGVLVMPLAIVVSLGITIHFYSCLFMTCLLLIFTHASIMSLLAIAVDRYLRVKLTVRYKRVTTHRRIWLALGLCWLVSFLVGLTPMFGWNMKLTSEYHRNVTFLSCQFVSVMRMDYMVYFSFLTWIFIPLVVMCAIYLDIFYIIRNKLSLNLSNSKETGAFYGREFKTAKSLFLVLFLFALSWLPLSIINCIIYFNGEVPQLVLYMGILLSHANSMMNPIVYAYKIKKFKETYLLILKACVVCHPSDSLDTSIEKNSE
The experiment can be described thus: Displacement of [3]NECA from human adenosine A3 receptor expressed in HeLa cells. In a few lines:
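90 µg membranes, 30 nM [3H]NECA, 180 min at 25 °C in 50 mM Tris-HCl, 1 mM EDTA, 5 mM MgCl2, 2 U/mL adenosine deaminase, pH 7.4. Test compound at six concentrations (0.1 nM–1 µM). Nonspecific binding with 100 µM (R)-PIA. GF/B filtration, six washes, scintillation counting. Ki = IC50/(1 + C/KD).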

Experiment [1] deals with T3, Adenosine receptor A2a (Homo sapiens, UniProt P29274). The experiment can be described thus: Displacement of [3]ZM241385 from human adenosine A2A receptor expressed in HeLa cells. In a few lines:
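10 µg membranes, 3 nM [3H]ZM241385, 30 min at 25 °C in 50 mM Tris-HCl, 1 mM EDTA, 10 mM MgCl2, 2 U/mL adenosine deaminase, pH 7.4. Six test concentrations (0.1 nM–1 µM). Nonspecific binding from 50 µM NECA. GF/C filtration, four ice-cold washes, scintillation counting. Ki via Cheng–Prusoff.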

The target of the next experiment is T4, Adenosine receptor A1 (Homo sapiens, UniProt P30542).
T4 sequence (P30542 whole entry): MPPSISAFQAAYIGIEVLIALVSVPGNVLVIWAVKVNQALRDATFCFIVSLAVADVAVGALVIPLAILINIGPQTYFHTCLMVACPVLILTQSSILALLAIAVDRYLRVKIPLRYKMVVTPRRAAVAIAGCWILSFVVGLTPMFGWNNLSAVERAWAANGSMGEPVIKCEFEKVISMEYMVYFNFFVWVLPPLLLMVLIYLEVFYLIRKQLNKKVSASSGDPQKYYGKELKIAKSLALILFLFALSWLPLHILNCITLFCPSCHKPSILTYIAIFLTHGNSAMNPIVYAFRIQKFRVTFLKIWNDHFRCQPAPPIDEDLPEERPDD
The experiment can be described thus: Displacement of [3]DPCPX from human adenosine A1 receptor expressed in CHO cells. In a few lines: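 Membranes (15 µg) incubated 60 min at 25 °C with 2 nM [3H]DPCPX in 20 mM Hepes, 100 mM NaCl, 10 mM MgCl2, 2 U/mL adenosine deaminase, pH 7.4, plus 6 test concentrations (0.1 nM–1 µM). Nonspecific binding defined with 10 µM (R)-PIA. Filtration on GF/C, 4 ice-cold washes, scintillation counting. Ki from IC50 via Cheng–Prusoff.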

Experiment [2] addresses T5, Adenosine receptor A3 (Homo sapiens) (UniProt P0DMS8).
T5 sequence (whole entry): T2 sequence (P0DMS8 whole entry)
In words: Displacement of [3]NECA from human adenosine A3 receptor expressed in HeLa cells at 1 uM. In short, it runs like this:
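At 1 µM test compound, 90 µg membranes were incubated with 30 nM [3H]NECA for 180 min at 25 °C in Tris/EDTA/5 mM MgCl2/adenosine deaminase buffer, pH 7.4. Nonspecific binding with 100 µM (R)-PIA. Result given as % displacement of specific binding.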

The target of experiment [3] is T3, Adenosine receptor A2a. The experiment can be described thus: Displacement of [3]ZM241385 from human adenosine A2A receptor expressed in HeLa cells at 1 uM. In short, it runs like this:
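At 1 µM test compound: 10 µg membranes, 3 nM [3H]ZM241385, 30 min at 25 °C in Tris/EDTA/MgCl2/adenosine deaminase buffer, pH 7.4. Nonspecific binding from 50 µM NECA. Output is % displacement of specific binding, based on total and nonspecific dpm.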

In experiment [4] the target is T6, Adenosine receptor A2b (Homo sapiens) (UniProt P29275).
T6 sequence (whole entry): T1 sequence (P29275 whole entry)
In words: Displacement of [3]DPCPX from human adenosine A2B receptor expressed in HEK293 cells at 1 uM. In short, it runs like this:
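At 1 µM test compound: 18 µg membranes, 35 nM [3H]DPCPX, 30 min at 25 °C, Tris/EDTA/MgCl2/benzamidine/adenosine deaminase buffer pH 6.5. Nonspecific binding from 400 µM NECA. Value expressed as % displacement of specific binding, calculated from total, nonspecific and competed dpm.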

The target of experiment [5] is T7, Adenosine receptor A1 (Homo sapiens) (UniProt P30542).
T7 sequence (whole entry): T4 sequence (P30542 whole entry)
The experiment can be described thus: Displacement of [3]DPCPX from human adenosine A1 receptor expressed in CHO cells at 1 uM. In a few lines: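 Single-point competition at 1 µM test compound: 15 µg membranes, 2 nM [3H]DPCPX, 60 min at 25 °C, Hepes/NaCl/MgCl2/adenosine deaminase buffer pH 7.4. 10 µM (R)-PIA for nonspecific binding. % displacement = (total binding − dpm)×100/(total − nonspecific).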

A word on the Ki: it is the dissociation constant of the complex between target and ligand, obtained from inhibition or displacement. Low values mean higher affinity, high ones lower affinity. What is called inhibition is the percentage by which the read-out fell short of the control. A low value points to little suppression.

T3 sequence (P29274 whole entry): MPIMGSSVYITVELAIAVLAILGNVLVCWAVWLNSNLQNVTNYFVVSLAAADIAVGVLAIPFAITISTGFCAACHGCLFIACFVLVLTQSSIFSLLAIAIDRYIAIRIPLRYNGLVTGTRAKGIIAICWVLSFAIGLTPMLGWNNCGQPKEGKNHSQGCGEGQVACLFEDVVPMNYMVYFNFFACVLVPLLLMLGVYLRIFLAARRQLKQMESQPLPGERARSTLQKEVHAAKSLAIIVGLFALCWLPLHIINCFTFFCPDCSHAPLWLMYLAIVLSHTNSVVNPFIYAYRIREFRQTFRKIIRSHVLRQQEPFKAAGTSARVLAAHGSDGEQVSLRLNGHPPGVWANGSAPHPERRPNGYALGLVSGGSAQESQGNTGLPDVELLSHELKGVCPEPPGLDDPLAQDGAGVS

On to `CC(O)CNc1nc2ccccc2n2nc(-c3ccco3)nc12` (centres undefined), for which the Ki on Adenosine receptor A2b is 67.6 nM; on Adenosine receptor A3, 22.9 nM; at Adenosine receptor A2a [1], 47.9 nM; on Adenosine receptor A1, 3.98 nM.

Consider `O=C(Nc1nc2ccccc2n2nc(-c3ccco3)nc12)c1ccco1`, for which the Ki is 2510 nM on Adenosine receptor A2b, 251 nM at Adenosine receptor A3, 398 nM on Adenosine receptor A2a [1] and 200 nM on Adenosine receptor A1.

`NCC(O)CNc1nc2ccccc2n2nc(-c3ccco3)nc12` (centres undefined): the inhibition in experiment [2] was found to be 43%; on Adenosine receptor A2a [3], 57%; in experiment [4], 34%. On Adenosine receptor A1, the Ki was 141 nM.

For the compound `c1ccc(COc2nc3ccccc3n3nc(-c4ccco4)nc23)cc1`, the inhibition on Adenosine receptor A2a [3] was 38%; in experiment [4], 3%; in experiment [5], 13.8%. The same compound showed a Ki on Adenosine receptor A3 of 1550 nM.

Take `O=C(CCc1ccccc1)Nc1nc2ccccc2n2nc(-c3ccco3)nc12`: the Ki is 501 nM on Adenosine receptor A2b, 126 nM on Adenosine receptor A3, 63.1 nM at Adenosine receptor A2a [1] and 12.6 nM at Adenosine receptor A1.

Consider `CC(=O)Nc1nc2ccccc2n2nc(-c3ccco3)nc12`, for which the Ki on Adenosine receptor A2b is 251 nM; on Adenosine receptor A3, 251 nM; at Adenosine receptor A2a [1] it was 200 nM; at Adenosine receptor A1, 112 nM.

In the case of `CCN(CC)c1nc2ccccc2n2nc(-c3ccco3)nc12`, the Ki is 2400 nM on Adenosine receptor A2b, 398 nM at Adenosine receptor A2a [1] and 135 nM at Adenosine receptor A1. Further, the inhibition in experiment [2] came to 10.4%.

Consider `COC(CNc1nc2ccccc2n2nc(-c3ccco3)nc12)OC`, for which the figures for the inhibition (in experiment [2]; at Adenosine receptor A2a [3]; in experiment [4]) were 55.3%, 20% and 22%, respectively. This compound had a Ki on Adenosine receptor A1 of 575 nM.

As to `c1coc(CNc2nc3ccccc3n3nc(-c4ccco4)nc23)c1`, the Ki at Adenosine receptor A2b was 1740 nM; on Adenosine receptor A2a [1] it was 490 nM; on Adenosine receptor A1, 33.1 nM. This compound also had an inhibition in experiment [2] of 57.3%.

With `O=C(Nc1nc2ccccc2n2nc(-c3ccco3)nc12)c1cccs1`, the inhibition is 52% in experiment [2], 10% at Adenosine receptor A2a [3] and 21% in experiment [4]. At Adenosine receptor A1, this compound showed a Ki of 50.1 nM.

As for `OCCNc1nc2ccccc2n2nc(-c3ccco3)nc12`, the Ki on Adenosine receptor A2b is 123 nM; on Adenosine receptor A3, 30.2 nM; at Adenosine receptor A2a [1], 63.1 nM; on Adenosine receptor A1, 3.16 nM.

`c1ccc(CCNc2nc3ccccc3n3nc(-c4ccco4)nc23)cc1` yielded an inhibition in experiment [4] of 46%. Further, the Ki on Adenosine receptor A3 was 372 nM; on Adenosine receptor A2a [1] it was 51.3 nM; on Adenosine receptor A1 it was 93.3 nM.

Consider `c1coc(COc2nc3ccccc3n3nc(-c4ccco4)nc23)c1`, for which the results for the inhibition (on Adenosine receptor A2a [3]; in experiment [4]; in experiment [5]) were 8%, 3% and 55.1%, respectively. The affinity on Adenosine receptor A3, expressed as Ki, was 66.1 nM.

Regarding `c1ccc(CNc2nc3ccccc3n3nc(-c4ccco4)nc23)cc1`, the values for the inhibition in experiment [2] and in experiment [4] were 32.6% and 24%, respectively. Also, the results for the Ki on Adenosine receptor A2a [1] and at Adenosine receptor A1 were 302 nM and 102 nM, respectively.

Turning to `Nc1nc2ccccc2n2nc(-c3ccco3)nc12`, the inhibitory constant (Ki) is 13.2 nM on Adenosine receptor A2b, 331 nM at Adenosine receptor A3, 11.2 nM on Adenosine receptor A2a [1] and 5.62 nM at Adenosine receptor A1.

Take `c1coc(-c2nc3c(N4CCNCC4)nc4ccccc4n3n2)c1`: the inhibition was found to be 26.7% in experiment [2], 7% on Adenosine receptor A2a [3], 4% in experiment [4] and 12.3% in experiment [5].

In experiment [4], `COCCNc1nc2ccccc2n2nc(-c3ccco3)nc12` returned an inhibition of 32%. Besides, the Ki is 437 nM on Adenosine receptor A3, 3090 nM at Adenosine receptor A2a [1] and 302 nM at Adenosine receptor A1.

With `OCCN(CCO)c1nc2ccccc2n2nc(-c3ccco3)nc12`, the inhibition amounted to 51.7% in experiment [2] and 46% in experiment [4]. Moreover, the inhibition constant Ki is 110 nM at Adenosine receptor A2a [1] and 58.9 nM on Adenosine receptor A1.

Consider `COCCCNc1nc2ccccc2n2nc(-c3ccco3)nc12`, for which the Ki at Adenosine receptor A2b was 427 nM; at Adenosine receptor A2a [1], 372 nM; at Adenosine receptor A1, 74.1 nM. Moreover, the inhibition in experiment [2] stood at 82%.

Consider `CCOc1nc2ccccc2n2nc(-c3ccco3)nc12`, for which the inhibition in experiment [2] turned out to be 69%; on Adenosine receptor A2a [3], 38%; in experiment [4], 34%. The Ki on Adenosine receptor A1 was 3720 nM.

With `c1coc(-c2nc3c(OCc4ccoc4)nc4ccccc4n3n2)c1`, the Ki on Adenosine receptor A2b was 145 nM; on Adenosine receptor A3, 676 nM; at Adenosine receptor A2a [1], 575 nM; on Adenosine receptor A1, 537 nM.

On to `O=C(Cc1ccccc1)Nc1nc2ccccc2n2nc(-c3ccco3)nc12`, for which the Ki is 251 nM on Adenosine receptor A2b, 100 nM at Adenosine receptor A3, 158 nM at Adenosine receptor A2a [1] and 63.1 nM at Adenosine receptor A1.

Consider `OCCN1CCN(c2nc3ccccc3n3nc(-c4ccco4)nc23)CC1`, for which the inhibition in experiment [2] was determined as 24%; at Adenosine receptor A2a [3], 12%; in experiment [4], 3%; in experiment [5] it was 24.5%.

With `COc1nc2ccccc2n2nc(-c3ccco3)nc12`, the inhibition in experiment [2] is 57.4%; in experiment [4], 28%. Moreover, the Ki on Adenosine receptor A2a [1] was 398 nM; at Adenosine receptor A1, 331 nM.

For `CN(C)c1nc2ccccc2n2nc(-c3ccco3)nc12`, the inhibition came to 50.7% in experiment [2], 17% in experiment [4] and 31.1% in experiment [5]. On Adenosine receptor A2a [1], the affinity, expressed as Ki, was 309 nM.

Consider `c1ccc(Nc2nc3ccccc3n3nc(-c4ccco4)nc23)cc1`, for which the values for the inhibition in experiment [2] and in experiment [4] were 71.7% and 49%, respectively. Moreover, the results for the Ki on Adenosine receptor A2a [1] and at Adenosine receptor A1 were 64.6 nM and 45.7 nM, respectively.

These data come from ChEMBL document CHEMBL1143971, “Synthesis, adenosine receptor binding and 3D-QSAR of 4-substituted 2-(2'-furyl)-1,2,4-triazolo[1,5-a]quinoxalines” (Bioorg Med Chem, 2008).
